Paper PMC6718336 (Proteins, 2019)
Values joined by “and” are separate entries in the source; they are usually repeats but may differ in a detail not shown here. Equal entries are not always repeated.

How the values were obtained:
[1] = biological target: Hsp90α (1-236) NTD (Homo sapiens, UniProt P07900); assay: ITC binding to Hsp90α NTD; details: ITC, 298 K; for N: stoichiometry, one-site model
Summary of the method: (§1)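 Human Hsp90α residues 1-236, N-terminal His-tagged, expressed in E. coli Rosetta (DE3), purified by Ni-NTA and size exclusion. ITC in matched 40 mM HEPES-KOH pH 7.4, 100 mM NaCl, 1% DMSO. Protein (503 or 336 μM) titrated into test compound (50.7 or 30.1 μM); nucleotides titrated into protein. One-site fit, mean of two titrations ± SEM.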

[2] = tested on: Hsp90α (1-236) NTD; assay: ITC binding to Hsp90α NTD; parameters: species or system Human; details: preference for Hsp90α over Hsp90β from ITC KD
Summary of the method: as §1

[3] = biological target: Hsp90α S52A (1-236) (Homo sapiens, UniProt P07900, S52A); assay: ITC binding to Hsp90α S52A mutant NTD; details: for C-values / Kd / TΔS / ΔG / ΔH / N: ITC, 298 K; for N: stoichiometry, one-site model; for fold change in affinity, Hsp90α S52A vs wild type Hsp90α: ratio of ITC KD
Summary of the method: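 Human Hsp90α NTD (1-236) S52A, N-terminal His-tagged, expressed in E. coli Rosetta (DE3), purified by Ni-NTA then size exclusion. ITC in matched 40 mM HEPES-KOH pH 7.4, 100 mM NaCl, 1% DMSO. 255 or 393 μM protein was injected into 33.0 or 41.8 μM test compound. Wild type was run alike: 503 or 336 μM into 50.7 or 30.1 μM. One-site fit; mean of two titrations ± SEM.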

[4] = biological target: Hsp90β NTD (Homo sapiens, UniProt P08238); assay: ITC binding to Hsp90β NTD; details: 298 K; for N: stoichiometry, one-site model
Hsp90β NTD, sequence (P08238 1-221 limits assumed): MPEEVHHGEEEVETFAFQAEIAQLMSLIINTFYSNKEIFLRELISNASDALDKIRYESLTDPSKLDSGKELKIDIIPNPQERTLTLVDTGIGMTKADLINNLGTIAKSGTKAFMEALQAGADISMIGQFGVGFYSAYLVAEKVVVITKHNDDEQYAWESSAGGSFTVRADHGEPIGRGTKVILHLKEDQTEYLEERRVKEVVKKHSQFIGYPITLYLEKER
Summary of the method: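 Human Hsp90β NTD, N-terminal His-tagged, expressed in E. coli Rosetta (DE3), purified by Ni-NTA then size exclusion. ITC in matched 40 mM HEPES-KOH pH 7.4, 100 mM NaCl, 1% DMSO. 891 or 885 μM protein was injected into 93.3 or 97.8 μM test compound in the cell. For ATP/ADP, protein was in the cell and nucleotide in the syringe. One-site fit; mean of two titrations ± SEM.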

[5] = tested on: Hsp90β; details: competition binding assays; cited from earlier work

Row | C-values [1] | Kd [1] | TΔS [1] [kcal/mol] | ΔG [1] [kcal/mol] | ΔH [1] [kcal/mol] | N [1] | α/β selectivity, KD (ITC) [2] [fold] | C-values [3] | Kd [3] [µM] | TΔS [3] [kcal/mol] | ΔG [3] [kcal/mol] | ΔH [3] [kcal/mol] | N [3] | fold change in affinity, Hsp90α S52A vs wild type Hsp90α [3] [fold] | C-values [4] | Kd [4] [µM] | TΔS [4] [kcal/mol] | ΔG [4] [kcal/mol] | ΔH [4] [kcal/mol] | N [4] | SMILES | also measured
1 | 8.40 – 11.1 | 8.6 µM and 8.59 µM | -13.0 ± 0.28 | -6.90 ± 0.00 | -19.9 ± 0.28 | 0.752 ± 0.014 | 1.4 ± 0.2 | 16.7 – 18.2 | 9.06 ± 0.93 | -13.0 ± 0.21 | -6.85 ± 0.07 | -19.8 ± 0.14 | 0.756 ± 0.100 | 1.05 ± 0.11 | 6.74 – 14.1 | 12.4 ± 1.77 | -12.9 ± 0.99 | -6.75 ± 0.07 | -19.7 ± 0.92 | 0.813 ± 0.042 | Nc1ncnc2c1ncn2[C@@H]1O[C@H](COP(=O)(O)OP(=O)(O)O)[C@@H](O)[C@H]1O [ADP] | 
2 | 1.13 – 1.44 | 209 ± 21.9 µM | -12.0 ± 1.84 | -5.05 ± 0.07 | -17.1 ± 1.77 | 0.691 ± 0.066 | 1.3 ± 0.2 | 1.26 – 1.29 | 239 ± 0.71 | -12.7 ± 0.85 | -4.95 ± 0.07 | -17.7 ± 0.78 | 0.592 ± 0.026 | 1.14 ± 0.12 | 1.00 – 1.19 | 281 ± 39.6 | -12.3 ± 2.55 | -4.90 ± 0.14 | -17.2 ± 2.40 | 0.707 ± 0.112 | Nc1ncnc2c1ncn2[C@@H]1O[C@H](COP(=O)(O)OP(=O)(O)OP(=O)(O)O)[C@@H](O)[C@H]1O [ATP] | 
3 |  |  |  |  |  |  |  |  |  |  |  |  |  |  |  |  |  |  |  |  | CC(C)c1cc(C(=O)N2Cc3ccccc3C2)c(O)c2cnoc12 [KUNB31] | preference for Hsp90β over Hsp90α [5]: 50 fold
